According to ChEMBL document CHEMBL4325934, “Discovery of 12-Thiazole Abietanes as Selective Inhibitors of the Human Metabolic Serine Hydrolase hABHD16A” (ACS Med Chem Lett, 2018):
Calls of active or inactive are those of the source. The calls are words filed in the database; no cut-off is given here.

Key:
[1] = target: T1, ABHD12 (lysophosphatidylserine lipase) (Homo sapiens, UniProt Q8N2K0); test: Inhibition of human ABHD12 expressed in HEK293 cells assessed as residual activity at 10 uM preincubated for 30 mins followed by 1-AG substrate addition and measured after 90 to 120 mins by fluorometric assay relative to control; format: cell-based; settings: HEK293 cells that express human ABHD12, probe 1-AG, read-out: Activity
T1 sequence (Q8N2K0 whole entry): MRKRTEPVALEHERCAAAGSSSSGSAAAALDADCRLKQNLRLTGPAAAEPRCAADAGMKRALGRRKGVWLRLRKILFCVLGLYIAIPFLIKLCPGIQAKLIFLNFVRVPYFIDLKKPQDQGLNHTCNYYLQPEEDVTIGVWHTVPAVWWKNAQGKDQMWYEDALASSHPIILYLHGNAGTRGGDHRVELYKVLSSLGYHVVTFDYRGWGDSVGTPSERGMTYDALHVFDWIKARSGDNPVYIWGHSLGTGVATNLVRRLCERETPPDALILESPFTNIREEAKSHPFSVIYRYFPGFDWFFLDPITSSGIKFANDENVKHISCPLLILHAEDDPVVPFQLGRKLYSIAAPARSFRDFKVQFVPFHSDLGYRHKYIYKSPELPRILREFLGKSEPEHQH
Outline: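 Screened at 10 µM in lysates of HEK293 cells overexpressing human ABHD12, given as remaining hydrolase activity relative to control (mean ± SD, n=2-3).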

[2] = target: T2, Phosphatidylserine lipase ABHD16A (Homo sapiens) (UniProt O95870); test: Inhibition of human ABHD16A expressed in HEK293 cells assessed as residual activity at 10 uM preincubated for 30 mins followed by 1-LG substrate addition and measured after 90 to 120 mins by fluorometric assay relative to control; format: cell-based
T2 sequence (whole entry): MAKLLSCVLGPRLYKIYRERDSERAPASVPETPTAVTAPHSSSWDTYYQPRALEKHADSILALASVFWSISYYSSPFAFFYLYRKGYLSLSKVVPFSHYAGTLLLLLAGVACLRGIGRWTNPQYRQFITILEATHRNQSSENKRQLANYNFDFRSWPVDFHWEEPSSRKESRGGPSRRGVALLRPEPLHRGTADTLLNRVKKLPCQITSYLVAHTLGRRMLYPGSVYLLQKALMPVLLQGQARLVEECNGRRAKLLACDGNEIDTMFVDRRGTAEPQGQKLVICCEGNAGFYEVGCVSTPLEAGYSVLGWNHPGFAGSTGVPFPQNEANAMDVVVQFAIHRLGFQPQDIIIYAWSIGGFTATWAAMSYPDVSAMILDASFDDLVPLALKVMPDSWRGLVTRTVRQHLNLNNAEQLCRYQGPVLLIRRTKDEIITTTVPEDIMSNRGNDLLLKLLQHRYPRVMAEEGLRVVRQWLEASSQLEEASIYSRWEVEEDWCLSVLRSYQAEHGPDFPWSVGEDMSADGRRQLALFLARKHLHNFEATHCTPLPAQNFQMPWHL
Outline: (§1)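 Lysates of HEK293 cells transiently overexpressing human ABHD16A were pretreated 30 min with DMSO (control) or inhibitor, then 1-LG substrate was added (25 µM final), and liberated glycerol was measured. The single-concentration screen was at 10 µM, reported as % control activity (mean ± SD, n=2-3). Dose-responses used four concentrations (0.1-100 µM), duplicate wells, two independent experiments.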

[3] = target: T2, Phosphatidylserine lipase ABHD16A (Homo sapiens); test: Potency index, ratio of tetrahydrolipstatin IC50 to compound IC50 for inhibition of ABHD16A (unknown origin)
[4] = target: Acyl-protein thioesterase 1 (Rattus norvegicus) (UniProt P70470); test: Binding affinity to LYPLA1 in rat cerebellar membranes at 10 uM measured after 1 hr by fluorescence based ABPP analysis; format: cell membranes; settings: Cerebellum, Membrane
[5] = target: T3, Phosphatidylserine lipase ABHD16A (Rattus norvegicus) (UniProt Q6MG55); test: Inhibition of TAMRA-FP binding to ABHD16A in rat cerebellar membranes at 10 uM preincubated for 1 hr followed by TAMRA-FP addition measured after 1 hr by fluorescence based ABPP analysis; format: cell membranes; settings: Cerebellum, Membrane
T3 sequence (whole entry): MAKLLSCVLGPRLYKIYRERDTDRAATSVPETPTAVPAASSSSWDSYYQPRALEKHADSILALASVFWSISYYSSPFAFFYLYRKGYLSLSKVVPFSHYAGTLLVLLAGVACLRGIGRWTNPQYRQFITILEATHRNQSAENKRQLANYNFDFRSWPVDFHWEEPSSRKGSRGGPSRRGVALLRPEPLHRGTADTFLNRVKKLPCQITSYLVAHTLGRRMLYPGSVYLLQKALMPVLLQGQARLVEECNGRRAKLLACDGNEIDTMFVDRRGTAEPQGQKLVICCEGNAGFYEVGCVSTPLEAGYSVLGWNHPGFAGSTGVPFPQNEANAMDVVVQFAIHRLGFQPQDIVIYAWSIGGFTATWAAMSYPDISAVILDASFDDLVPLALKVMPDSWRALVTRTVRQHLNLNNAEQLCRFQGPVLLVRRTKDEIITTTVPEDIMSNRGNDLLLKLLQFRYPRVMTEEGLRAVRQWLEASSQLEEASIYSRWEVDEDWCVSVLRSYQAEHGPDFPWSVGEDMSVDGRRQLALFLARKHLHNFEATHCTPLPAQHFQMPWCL

[6] = target: T4, Phosphatidylserine lipase ABHD16A (Homo sapiens, UniProt O95870); test: Inhibition of human ABHD16A expressed in HEK293 cells preincubated for 30 mins followed by 1-LG substrate addition and measured after 90 to 120 mins by fluorometric assay; format: cell-based; outline: as §1
T4 sequence (O95870 whole entry): T2 sequence (whole entry)

[7] = target: T4, Phosphatidylserine lipase ABHD16A; test: Reversible inhibition of human ABHD16A expressed in HEK293 cells preincubated for 30 mins followed by 40 fold compound dilution and subsequent 1-LG substrate addition and measured at 30 mins time interval for 120 mins by fluorometric assay; format: cell-based
Outline: (§2)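 Reversibility test: hABHD16A-HEK293 lysate treated with inhibitor was rapidly diluted 40-fold before substrate addition. Inhibitor range extended up to 1 mM, and potency was compared with the routine assay (30 min pretreatment, 1-LG hydrolysis, glycerol read-out). Mean ± SD from two independent experiments.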

[8] = target: T2, Phosphatidylserine lipase ABHD16A (Homo sapiens); test: Ratio of IC50 for reversible inhibition of human ABHD16A expressed in HEK293 cells to IC50 for inhibition of human ABHD16A expressed in HEK293 cells; format: cell-based; outline: as §2
[9] = target: Acyl-protein thioesterase 2 (Rattus norvegicus) (UniProt Q9QYL8); test: Binding affinity to LYPLA2 in rat cerebellar membranes at 10 uM measured after 1 hr by fluorescence based ABPP analysis; format: cell membranes; settings: Cerebellum, Membrane
Outline: (§3)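 Competitive ABPP in rat cerebellar membrane proteome: the proteome was pretreated with inhibitor, then labelled with the TAMRA-FP probe, and loss of band labelling was read by fluorescence. Reversible test inhibitors were used at 20 and 200 µM.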

[10] = target: T2, Phosphatidylserine lipase ABHD16A (Homo sapiens); test: Inhibition of human ABHD16A expressed in HEK293 cells assessed as residual activity at 100 uM preincubated for 30 mins followed by 1-LG substrate addition and measured after 90 to 120 mins by fluorometric assay relative to control; format: cell-based; outline: as §1
[11] = target: T3, Phosphatidylserine lipase ABHD16A (Rattus norvegicus); test: Inhibition of TAMRA-FP binding to ABHD16A in rat cerebellar membranes preincubated for 1 hr followed by TAMRA-FP addition measured after 1 hr by fluorescence based ABPP analysis; format: cell membranes; settings: Cerebellum, Membrane; outline: as §3
[12] = target: T3, Phosphatidylserine lipase ABHD16A (Rattus norvegicus); test: Inhibition of TAMRA-FP binding to ABHD16A in rat cerebellar membranes at 200 uM preincubated for 1 hr followed by TAMRA-FP addition measured after 1 hr by fluorescence based ABPP analysis; format: cell membranes; settings: Cerebellum, Membrane; outline: as §3
[13] = target: T2, Phosphatidylserine lipase ABHD16A (Homo sapiens); test: Inhibition of TAMRA-FP binding to human ABHD16A expressed in HEK293 cells at 20 to 200 uM preincubated for 1 hr followed by TAMRA-FP addition measured after 1 hr by fluorescence based ABPP analysis; format: cell-based
[14] = target: T3, Phosphatidylserine lipase ABHD16A (Rattus norvegicus); test: Inhibition of TAMRA-FP binding to ABHD16A in rat cerebellar membranes at 1 uM preincubated for 1 hr followed by TAMRA-FP addition measured after 1 hr by fluorescence based ABPP analysis; format: cell membranes; settings: Cerebellum, Membrane
Outline: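 Competitive ABPP on rat cerebellar membrane proteome. Proteome was pretreated with inhibitor, then labeled with the serine hydrolase probe TAMRA-FP. Loss of labeling of the band migrating at ~63 kDa, assigned as ABHD16A, was the read-out.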

Sequence of Acyl-protein thioesterase 2 (Rattus norvegicus) (Q9QYL8 whole entry): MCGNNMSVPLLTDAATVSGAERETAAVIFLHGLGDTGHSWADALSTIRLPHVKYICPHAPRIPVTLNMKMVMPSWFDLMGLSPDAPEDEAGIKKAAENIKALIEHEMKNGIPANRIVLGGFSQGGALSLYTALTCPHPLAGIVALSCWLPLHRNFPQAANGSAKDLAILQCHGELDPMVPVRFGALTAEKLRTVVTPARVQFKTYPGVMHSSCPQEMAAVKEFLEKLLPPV
Sequence of Acyl-protein thioesterase 1 (Rattus norvegicus) (P70470 whole entry): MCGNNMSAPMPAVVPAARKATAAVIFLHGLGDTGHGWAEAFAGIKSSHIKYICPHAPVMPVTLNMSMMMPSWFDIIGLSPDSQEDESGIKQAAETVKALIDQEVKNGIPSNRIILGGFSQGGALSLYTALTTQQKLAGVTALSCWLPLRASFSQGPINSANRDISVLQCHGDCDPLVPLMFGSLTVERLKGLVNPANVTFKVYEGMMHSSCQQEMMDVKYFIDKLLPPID

| activity at 10 µM [1] [%] | Activity [2] [%] | SMILES | also measured |
| --- | --- | --- | --- |
| 91.1 | 80.1 | COC(=O)[C@]1(C)CCC[C@]2(C)c3cc(-c4csc[n+]4C)c(C(C)C)cc3CC[C@@H]12 |  |
| 96.6 | 99.3 | COC(=O)[C@]1(C)CCC[C@]2(C)c3cc(-c4csc(-c5ccc(Cl)cc5)n4)c(C(C)C)cc3CC[C@@H]12 |  |
| 96.9 | 80 | CC(C)c1cc2c(cc1-c1csc(N)n1)[C@@]1(C)CCC[C@@](C)(C(N)=O)[C@@H]1CC2 |  |
| 100 | 23 | COC(=O)[C@]1(C)CCC[C@]2(C)c3cc(-c4csc(C)n4)c(C(C)C)cc3CC[C@@H]12 | Activity [10]: 12%; inhibition [11]: Dose-dependent effect; IC50 [6]: 3.4 to 3.6 µM; IC50 [7]: 41.1 µM; Ratio IC50 [8]: 11.4 |
| 94.3 | 42.8 | COC(=O)[C@]1(C)CCC[C@]2(C)c3cc(-c4csc(C#N)n4)c(C(C)C)cc3CC[C@@H]12 | inhibition [12]: Active; inhibition [13]: inactive; Activity [10]: 25%; IC50 [6]: 4.9 to 5.2 µM; IC50 [7]: 31.6 µM; Ratio IC50 [8]: 6.4 |
| 98.7 | 66.3 | Cc1nc(-c2cc3c(cc2C(C)C)CC[C@H]2[C@](C)(CO)CCC[C@]32C)cs1 |  |
| 98.4 | 91.5 | CC(C)c1cc2c(cc1-c1cscn1)[C@@]1(C)CCC[C@@](C)(C(=O)O)[C@@H]1CC2 |  |

The remaining lines, values behind:

| SMILES | activity at 10 µM [1] [%] | Activity [2] [%] | also measured |
| --- | --- | --- | --- |
| Cc1nc(-c2cc3c(cc2C(C)C)CC[C@H]2[C@](C)(C(=O)O)CCC[C@]32C)cs1 | 102 | 98.4 |  |
| CCCCCCCCCCCCCC1OC(=O)/C1=C\CCCCC(N)=O (configuration not stated) |  |  | Ratio IC50 [3]: 1.3 |
| CCCCCCCCCC[C@@H]1C(=O)O[C@H]1CCc1ccc(OC)c(OC)c1 [PALMOSTATIN B] |  |  | Activity [4]: Active; Ratio IC50 [3]: 1.7; inhibition [5]: Active; IC50 [6]: 0.099 to 0.105 µM; IC50 [7]: 0.057 µM; Ratio IC50 [8]: 1.8; Activity [9]: Active |
| CCOC(=O)c1nc(-c2cc3c(cc2C(C)C)CC[C@H]2[C@](C)(C(=O)OC)CCC[C@]32C)cs1 | 73.8 | 48.7 |  |
| COC(=O)[C@]1(C)CCC[C@]2(C)c3cc(-c4csc(-c5ccccc5)n4)c(C(C)C)cc3CC[C@@H]12 | 89.8 | 73.8 |  |
| CC(C)c1cc2c(cc1-c1cscn1)[C@@]1(C)CCC[C@@](C)(C(N)=O)[C@@H]1CC2 | 98.7 | 82.1 |  |
| COC(=O)[C@]1(C)CCC[C@]2(C)c3cc(-c4csc(C)[n+]4C)c(C(C)C)cc3CC[C@@H]12 | 92.8 | 82.7 |  |
| CC(C)c1cc2c(cc1-c1cscn1)[C@@]1(C)CCC[C@@](C)(C(=O)OCCO)[C@@H]1CC2 | 77.8 | 62.9 |  |
| COC(=O)[C@]1(C)CCC[C@]2(C)c3cc(-c4csc(N)n4)c(C(C)C)cc3CC[C@@H]12 | 103 | 58.2 |  |
| CC(C)c1cc2c(cc1-c1cscn1)[C@@]1(C)CCC[C@@](C)(CO)[C@@H]1CC2 | 96.3 | 65.9 |  |
| CCCCCCCCCCC[C@@H](C[C@@H]1OC(=O)[C@H]1CCCCCC)OC(=O)[C@H](CC(C)C)NC=O |  |  | inhibition [5]: Active |
| CC(C)c1cc2c(cc1-c1csc(N)n1)[C@@]1(C)CCC[C@@](C)(CO)[C@@H]1CC2 | 87.8 | 74.6 |  |
| COC(=O)[C@]1(C)CCC[C@]2(C)c3cc(-c4csc(-c5ccccc5Cl)n4)c(C(C)C)cc3CC[C@@H]12 | 101 | 86.6 |  |
| Cc1nc(-c2cc3c(cc2C(C)C)CC[C@H]2[C@](C)(C(N)=O)CCC[C@]32C)cs1 | 99.6 | 80.6 |  |
| COC(=O)[C@]1(C)CCC[C@]2(C)c3cc(-c4cscn4)c(C(C)C)cc3CC[C@@H]12 | 91.5 | 50.3 |  |
| CC[n+]1c(-c2cc3c(cc2C(C)C)CC[C@H]2[C@](C)(C(=O)OC)CCC[C@]32C)csc1C | 91.1 | 81.5 |  |
| COc1nn(-c2ccc(F)cc2)c(=O)o1 |  |  | Ratio IC50 [3]: 5.3; inhibition [14]: Active |
